According to PMC5159748 (Archives of biochemistry and biophysics, 2016):

Legend:
[1] = biological target: T1, K346 (Drosophila kinesin-1 motor domain; apo-K346) (Drosophila melanogaster, UniProt P17210); test: stopped-flow FRET; format: binding
T1 sequence (P17210 2-346): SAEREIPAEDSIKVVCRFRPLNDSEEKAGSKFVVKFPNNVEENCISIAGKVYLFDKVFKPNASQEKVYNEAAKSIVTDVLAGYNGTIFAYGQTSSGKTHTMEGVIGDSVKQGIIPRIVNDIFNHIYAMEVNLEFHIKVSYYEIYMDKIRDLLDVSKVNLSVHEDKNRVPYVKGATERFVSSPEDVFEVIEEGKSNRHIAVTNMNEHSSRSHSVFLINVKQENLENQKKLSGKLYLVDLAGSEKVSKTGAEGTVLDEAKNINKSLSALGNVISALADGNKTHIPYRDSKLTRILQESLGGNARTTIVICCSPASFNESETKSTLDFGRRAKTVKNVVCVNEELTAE
Outline: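 Apo-K346 (Tev-cleaved, ADP-stripped) at 25 °C in A25 buffer (pH 6.9) with 50 mM KCl and glycerol as indicated. FRET from tyrosines to mdADP: excitation 280 nm, 418 nm long-pass emission. Association: stopped-flow mixing with ≥10-fold excess mdADP, kon = kobs/[mdADP]. Release: 0.84 μM E•mdADP chased with 400 μM MgATP, single-exponential fit. SD from ≥3 transients.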

[2] = biological target: Microtubules prepared from porcine tubulin, stabilized with paclitaxel (porcine) (UniProt P02550); test: turbidity increase

Kd [1] [nM]	Kd [2] [nM]	Molecule
2		CNc1ccccc1C(=O)O[C@H]1C[C@H](n2cnc3c(N)ncnc32)O[C@@H]1COP(=O)(O)OP(=O)(O)O [mdADP]
	1800	K346, monomeric Drosophila kinesin-1 motor domain (amino acids 2-346) (from UniProt P17210 2-346) (domain or fragment)
